Test results published in ChEMBL document CHEMBL5653614, “Rescue of fragile X syndrome phenotypes in Fmr1 KO mice by the small-molecule PAK inhibitor FRAX486” (Proc Natl Acad Sci U S A, 2013).
Active and inactive are the calls of the source. The calls are words filed in the database; no cut-off is given here.

What was measured:
[1] = tested on: Mus musculus; assay: Protective activity in Fmr1 knockout FVB.129P2-Fmr1tm1Cgr/J mouse model of Fragile X syndrome assessed as decrease in time spent in moving at 20 mg/kg, sc for 5 days and measured for 30 mins by open field assay; assay type: functional, organism-based; conditions: time 5.0 day
Summary of the method: (§1)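 Adult male WT and Fmr1 KO mice dosed s.c. at 20 mg/kg or vehicle for 5 d; tested 4–5.5 h after dosing. Single mouse in a novel open field for 30 min, tracked by infrared sensors in 1-min bins; bar-graph values averaged over minutes 18–30. Mice beyond 2 SD in total distance, or immobile for 5 consecutive minutes, were excluded.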

[2] = Toxicity in FVB.129P2-Pde6b+ Tyr c-ch/AntJ wild type mouse assessed as body weight change at 20 mg/kg,sc for 21 days; assay type: organism-based; conditions: in vivo, 504 h, time 21 day
[3] = tested on: Mus musculus; assay: Protective activity in Fmr1 knockout FVB.129P2-Fmr1tm1Cgr/J mouse assessed as decrease in apical dendritic spine density in layer II/III pyramidal neurons segment 6 at 20 mg/kg, sc and measured after 8 hrs by Golgi-Cox technique analysis; assay type: functional, organism-based
Summary of the method: (§2)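 Adult male WT and Fmr1 KO FVB mice given 20 mg/kg s.c. or vehicle; brains collected 8 h later and Golgi stained. Apical dendrites of layer II/III pyramidal neurons in temporal cortex, originating 50–100 µm from the soma, were divided into ten 10-µm segments and spines counted. 40–60 neurons from 4–6 mice per group; one-way ANOVA.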

[4] = tested on: Mus musculus; assay: (§3) Anti-seizure activity against 124dB loud auditory stimulus induced Fmr1 knockout FVB.129P2-Fmr1tm1Cgr/J mouse model of audiogenic seizure assessed as decrease in sound-induced wild running at 10 mg/kg,sc for 5 days followed by audiogenic seizure induction after 8 hrs post-treatment by audiogenic seizure assay (Rvb=100%); assay type: functional; set-up: scale not given: the % may be the effect or the level left; conditions: time 5 day
Summary of the method: (§4)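 Adult male Fmr1 KO mice given 10 or 20 mg/kg s.c. daily for 5 d in 20% hydroxypropyl-β-cyclodextrin vehicle. AGS assay run 8 h after the final injection: 2 min acclimation in an acrylic chamber, then a 124 dB auditory stimulus. Incidence of wild running and seizure recorded; χ2 comparison with vehicle.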

[5] = tested on: Mus musculus; assay: Protective activity in Fmr1 knockout FVB.129P2-Fmr1tm1Cgr/J mouse assessed as decrease in apical dendritic spine density in layer II/III pyramidal neurons segment 5 at 20 mg/kg, sc and measured after 8 hrs by Golgi-Cox technique analysis; assay type: functional, organism-based; summary of the method: as §2
[6] = tested on: Mus musculus; assay: Protective activity in Fmr1 knockout FVB.129P2-Fmr1tm1Cgr/J mouse assessed as decrease in apical dendritic spine density in layer II/III pyramidal neurons segment 10 at 20 mg/kg, sc and measured after 8 hrs by Golgi-Cox technique analysis; assay type: functional, organism-based; summary of the method: as §2
[7] = tested on: Mus musculus; assay: Protective activity in Fmr1 knockout FVB.129P2-Fmr1tm1Cgr/J mouse assessed as decrease in apical dendritic spine density in layer II/III pyramidal neurons segment 9 at 20 mg/kg, sc and measured after 8 hrs by Golgi-Cox technique analysis; assay type: functional, organism-based; summary of the method: as §2
[8] = tested on: Mus musculus; assay: Protective activity in FVB.129P2-Pde6b+ Tyr c-ch/AntJ wild type mouse assessed as motor coordination at 20 mg/kg, sc and measured for 4 to 5.25 hrs by rotarod test; assay type: functional, organism-based; conditions: time 4-5.25 hrs
Summary of the method: (§5)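 Adult male WT and Fmr1 KO mice tested 4–5.5 h after s.c. 20 mg/kg or vehicle. Latency to fall or jump off the rotating cylinder recorded (max 3 min). Three trials per mouse, 30–40 min apart; per-mouse average latency compared.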

[9] = tested on: Mus musculus; assay: as §3, with “at 20” for “at 10”; assay type: functional; set-up: scale not given: the % may be the effect or the level left; conditions: time 5 day; summary of the method: as §4
[10] = tested on: Mus musculus; assay: Anti-seizure activity against 124dB loud auditory stimulus induced Fmr1 knockout FVB.129P2-Fmr1tm1Cgr/J mouse model of audiogenic seizure assessed as decrease in sound-induced seizure at 30 mg/kg,sc for 8 hrs followed by audiogenic seizure induction by audiogenic seizure assay (Rvb=100%); assay type: functional; set-up: scale not given: the % may be the effect or the level left
Summary of the method: (§6)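 Adult male mice (10–17 wk). Single s.c. dose (0, 10, 20 or 30 mg/kg) in 20% (wt/vol) hydroxypropyl-β-cyclodextrin vehicle; AGS induced 8 h later. Mouse acclimated 2 min in a clear acrylic two-chamber box, then exposed to a 124 dB sound. Scored as percentage of animals showing each sequential phase (wild running, seizure, death by respiratory arrest); χ2 test against vehicle.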

[11] = tested on: Mus musculus; assay: Protective activity in Fmr1 knockout FVB.129P2-Fmr1tm1Cgr/J mouse model of Fragile X syndrome assessed as increase in testicular weight at 20 mg/kg, sc for 21 days; assay type: functional, organism-based; conditions: time 21.0 day
[12] = Drug concentration in FVB.129P2 mouse brain at 20 mg/kg,sc and measured from 8 to 18 hrs by LC-MS/MS analysis; assay type: ADME, organism-based; conditions: in vivo, time 8-18 hrs
Summary of the method: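 WT FVB.129P2 mice got one s.c. injection of 20 mg/kg (2 mg/mL in 20% hydroxypropyl-β-cyclodextrin). Blood and forebrain were collected at time points from 15 min to 24 h. Forebrain was weighed, snap-frozen and homogenized in 2 volumes of cold PBS. Drug quantified by LC-MS/MS. n = 2–3, mean ± SEM.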

[13] = tested on: Mus musculus; assay: Anti-seizure activity against 124dB loud auditory stimulus induced Fmr1 knockout FVB.129P2-Fmr1tm1Cgr/J mouse model of audiogenic seizure assessed as decrease in sound-induced seizure at 20 mg/kg,sc and measured after 5 days by audiogenic seizure assay (Rvb=100%); assay type: functional; set-up: scale not given: the % may be the effect or the level left; conditions: time 5 day
Summary of the method: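 Fmr1 KO mice received one s.c. dose of vehicle or 20 mg/kg in hydroxypropyl-β-cyclodextrin; the AGS assay (124 dB stimulus after 2 min acclimation) was run 5 d later. Seizure incidence recorded.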

[14] = tested on: Mus musculus; assay: Anti-seizure activity against 124dB loud auditory stimulus induced Fmr1 FVB.129P2-Pde6b+ Tyr c-ch/AntJ wild type mouse model of audiogenic seizure assessed as decrease in sound-induced death due to respiratory arrest at 20 mg/kg,sc for 8 hrs followed by audiogenic seizure induction by audiogenic seizure assay; assay type: functional, organism-based; summary of the method: as §6
[15] = tested on: Mus musculus; assay: Anti-seizure activity against 124dB loud auditory stimulus induced Fmr1 knockout FVB.129P2-Fmr1tm1Cgr/J mouse model of audiogenic seizure assessed as decrease in sound-induced wild running at 30 mg/kg,sc for 8 hrs followed by audiogenic seizure induction by audiogenic seizure assay (Rvb=100%); assay type: functional; set-up: scale not given: the % may be the effect or the level left; summary of the method: as §6
[16] = tested on: Mus musculus; assay: Protective activity in Fmr1 FVB.129P2-Pde6b+ Tyr c-ch/AntJ wild type mouse assessed as change in apical dendritic spine density in cortical neuron at 20 mg/kg, sc and measured after 8 hrs by Golgi-Cox technique analysis; assay type: functional, organism-based; conditions: Cortical neurone
[17] = tested on: Mus musculus; assay: as §3, with “seizure” for “wild running”, “20” for “10”, “(Rvb=96%)” for “(Rvb=100%)”; assay type: functional; set-up: scale not given: the % may be the effect or the level left; conditions: time 5 day; summary of the method: as §4
[18] = tested on: Mus musculus; assay: Protective activity in FVB.129P2-Pde6b+ Tyr c-ch/AntJ wild type mouse assessed as balance on accelerating rotarod at 20 mg/kg, sc and measured for 4 to 5.25 hrs by rotarod test; assay type: functional, organism-based; conditions: time 4-5.25 hrs; summary of the method: as §5
[19] = tested on: Mus musculus; assay: Protective activity in FVB.129P2-Pde6b+ Tyr c-ch/AntJ wild type mouse assessed as decrease in horizontal movements at 20 mg/kg, sc for 5 days and measured for 30 mins by open field assay; assay type: functional, organism-based; conditions: time 5.0 day; summary of the method: as §1

CCn1c(=O)c(-c2ccc(Cl)cc2Cl)cc2cnc(Nc3ccc(N4CCNCC4)c(F)c3)nc21
Activity [1]: Active | Activity [2]: Non-Toxic | Activity [3]: inactive | Activity [4]: 75% | Activity [5]: inactive | Activity [6]: inactive | Activity [7]: inactive | Activity [8]: inactive | Activity [9]: 54% | Activity [10]: 0% | Activity [11]: inactive | Ct [12]: 951 ng/g | Activity [13]: 100% | Activity [14]: inactive | Activity [15]: 0% | Activity [16]: inactive | Activity [17]: 42% | Activity [18]: inactive | Activity [19]: Active
